# Results: ChEMBL document CHEMBL3112475, “Synthesis of novel ring-A fused hybrids of oleanolic acid with capabilities to arrest cell cycle and induce apoptosis in breast cancer cells” (Eur J Med Chem, 2014)
# Activity calls are given as the source filed them. No cut-off for these calls is given here.
# Experiments:
# [1] = tested on: MCF7; assay: Cell cycle arrest in human MCF7 cells assessed as accumulation at G0/G1 phase at 10 uM after 48 hrs by propidium iodide staining (reference value: 69.2%); type: functional
# [2] = tested on: HeLa; assay: Cytotoxicity against human HeLa cells after 48 hrs by MTT assay; type: functional, cell-based
# Summary of the method: (§1)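 1 × 10⁴ cells, counted by trypan blue exclusion, were incubated in 96-well plates with a concentration series for 48 h at 37 °C in DMEM with 10% FBS. MTT reagent (5 mg/ml) was added and absorbance read at 570 nm. IC50 was taken from a plot of % viability versus control against concentration. Compounds were first screened at 100 µM, and only those giving ≥50% cytotoxicity went to dose-response.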
# [3] = tested on: MCF7; assay: Ratio of etoposide IC50 to compound IC50 for human MCF7 cells; type: functional
# [4] = tested on: MCF7; assay: Induction of morphological change in human MCF7 cells assessed as cell shrinkage at 10 uM after 48 hrs by acridine orange and ethidium bromide staining based fluorescence microscopic analysis; type: functional
# Summary of the method: (§2)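 MCF-7 cells were plated at 1 × 10⁶ cells/ml and treated with compound for 48 h. After acridine orange/ethidium bromide dual staining, cells were viewed 30 min later by fluorescence microscopy through a blue filter. Green homogeneous nuclei were scored as intact, condensed or fragmented chromatin as apoptotic, and orange-red nuclei as late apoptotic/necrotic. At least 200 cells were counted in random fields, and each test was done three times.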
# [5] = tested on: MCF7; assay: Induction of morphological change in human MCF7 cells assessed as chromatin condensation with destructive fragmentation of nucleus at 10 uM after 48 hrs by acridine orange and ethidium bromide staining based fluorescence microscopic analysis; type: functional, cell-based; summary of the method: as §2
# [6] = tested on: MDA-MB-453; assay: Cytotoxicity against human MDA-MB-453 cells after 48 hrs by MTT assay; type: functional, cell-based; settings: MDA-MB-453, 48 h; summary of the method: as §1
# [7] = tested on: MCF7; assay: Cell cycle arrest in human MCF7 cells assessed as accumulation at G2/M phase at 5 uM after 48 hrs by propidium iodide staining (reference value: 14.9%); type: functional
# [8] = tested on: MCF7; assay: Induction of morphological change in human MCF7 cells assessed as membrane blebbing at 10 uM after 48 hrs by acridine orange and ethidium bromide staining based fluorescence microscopic analysis; type: functional, cell-based; summary of the method: as §2
# [9] = Cytotoxicity against human ME180 cells after 48 hrs by MTT assay; type: functional, cell-based; settings: ME-180, 48 h; summary of the method: as §1
# [10] = tested on: MDA-MB-231; assay: Cytotoxicity against human MDA-MB-231 cells after 48 hrs by MTT assay; type: functional, cell-based; settings: MDA-MB-231, 48 h; summary of the method: as §1
# [11] = tested on: MCF7; assay: Cell cycle arrest in human MCF7 cells assessed as accumulation at G2/M phase at 10 uM after 48 hrs by propidium iodide staining (reference value: 14.9%); type: functional
# [12] = tested on: MCF7; assay: Cell cycle arrest in human MCF7 cells assessed as accumulation at S phase at 10 uM after 48 hrs by propidium iodide staining (reference value: 10.2%); type: functional
# [13] = tested on: HT-29; assay: Cytotoxicity against human HT-29 cells after 48 hrs by MTT assay; type: functional, cell-based; settings: HT-29, 48 h; summary of the method: as §1
# [14] = tested on: MCF7; assay: Cell cycle arrest in human MCF7 cells assessed as accumulation at G0/G1 phase at 5 uM after 48 hrs by propidium iodide staining (reference value: 69.2%); type: functional
# [15] = tested on: PC-3; assay: Cytotoxicity against human PC3 cells after 48 hrs by MTT assay; type: functional, cell-based; settings: PC-3, 48 h; summary of the method: as §1
# [16] = tested on: MCF7; assay: Induction of apoptosis in human MCF7 cells assessed as increase of late apoptotic/necrotic cells at 10 uM after 48 hrs by acridine orange and ethidium bromide staining based fluorescence microscopic analysis; type: functional, cell-based; summary of the method: as §2
# [17] = tested on: MCF7; assay: Cytotoxicity against human MCF7 cells after 48 hrs by MTT assay; type: functional, cell-based; settings: MCF7, 48 h; summary of the method: as §1
# [18] = tested on: MCF7; assay: Induction of apoptosis in human MCF7 cells assessed as increase of early apoptotic cells at 5 uM after 48 hrs by acridine orange and ethidium bromide staining based fluorescence microscopic analysis; type: functional, cell-based; summary of the method: as §2
# [19] = tested on: MCF7; assay: Cell cycle arrest in human MCF7 cells assessed as accumulation at S phase at 5 uM after 48 hrs by propidium iodide staining (reference value: 10.2%); type: functional
structure (smiles),measurement,setting,value
COC(=O)[C@]12CCC(C)(C)C[C@H]1C1=CC[C@@H]3[C@@]4(C)Cc5c(-c6ccccc6)nc(N)nc5C(C)(C)[C@@H]4CC[C@@]3(C)[C@]1(C)CC2,Activity,[1],59.4%
same,IC50,[2],45.1 µM
same,Ratio IC50,[3],2
same,Activity,[4],Active
same,Activity,[5],Active
same,IC50,[6],12.6 µM
same,Activity,[7],17.8%
same,Activity,[8],Active
same,IC50,[9],16.7 µM
same,IC50,[10],16.3 µM
same,Activity,[11],14.2%
same,Activity,[12],19.8%
same,IC50,[13],30.7 µM
same,Activity,[14],62.4%
same,IC50,[15],75.3 µM
same,Activity,[16],Active
same,IC50,[17],10.6 µM
same,Activity,[18],Active
same,Activity,[19],13%
COC(=O)[C@]12CCC(C)(C)C[C@H]1C1=CC[C@@H]3[C@@]4(C)Cc5c(-c6ccccc6)nc(=O)[nH]c5C(C)(C)[C@@H]4CC[C@@]3(C)[C@]1(C)CC2,IC50,[2],> 100 µM
same,IC50,[6],96.7 µM
same,IC50,[9],> 100 µM
same,IC50,[10],> 100 µM
same,IC50,[13],> 100 µM
same,IC50,[15],87.4 µM
same,IC50,[17],78.9 µM
COC(=O)[C@]12CCC(C)(C)C[C@H]1C1=CC[C@@H]3[C@@]4(C)Cc5c(-c6ccccc6)nc(=S)[nH]c5C(C)(C)[C@@H]4CC[C@@]3(C)[C@]1(C)CC2,IC50,[2],75.4 µM
same,IC50,[6],40.6 µM
same,IC50,[9],> 100 µM
same,IC50,[10],75.5 µM
same,IC50,[13],69 µM
same,IC50,[15],> 100 µM
same,IC50,[17],30.9 µM
COC(=O)[C@]12CCC(C)(C)C[C@H]1C1=CC[C@@H]3[C@@]4(C)CCC(=O)C(C)(C)[C@@H]4CC[C@@]3(C)[C@]1(C)CC2,IC50,[2],> 100 µM
same,IC50,[6],> 100 µM
same,IC50,[9],> 100 µM
same,IC50,[10],> 100 µM
same,IC50,[13],> 100 µM
same,IC50,[15],> 100 µM
same,IC50,[17],78.7 µM
COC(=O)[C@]12CCC(C)(C)C[C@H]1C1=CC[C@@H]3[C@@]4(C)Cc5c(nn(-c6ccccc6)c5-c5ccccc5)C(C)(C)[C@@H]4CC[C@@]3(C)[C@]1(C)CC2,IC50,[2],> 100 µM
same,IC50,[6],> 100 µM
same,IC50,[9],> 100 µM
same,IC50,[10],> 100 µM
same,IC50,[13],> 100 µM
same,IC50,[15],> 100 µM
same,IC50,[17],> 100 µM
CC1(C)CC[C@]2(C(=O)O)CC[C@]3(C)C(=CC[C@@H]4[C@@]5(C)CC[C@H](O)C(C)(C)[C@@H]5CC[C@]43C)[C@@H]2C1 [OLEANOLIC_ACID],IC50,[2],> 100 µM
same,IC50,[6],> 100 µM
same,IC50,[9],> 100 µM
same,IC50,[10],> 100 µM
same,IC50,[13],> 100 µM
same,IC50,[15],> 100 µM
same,IC50,[17],> 100 µM
COC(=O)[C@]12CCC(C)(C)C[C@H]1C1=CC[C@@H]3[C@@]4(C)C/C(=C\c5ccccc5)C(=O)C(C)(C)[C@@H]4CC[C@@]3(C)[C@]1(C)CC2,IC50,[2],> 100 µM
same,IC50,[6],> 100 µM
same,IC50,[9],> 100 µM
same,IC50,[10],> 100 µM
same,IC50,[13],> 100 µM
same,IC50,[15],> 100 µM
same,IC50,[17],71.7 µM
COC(=O)[C@]12CCC(C)(C)C[C@H]1C1=CC[C@@H]3[C@@]4(C)Cc5c(noc5-c5ccccc5)C(C)(C)[C@@H]4CC[C@@]3(C)[C@]1(C)CC2,IC50,[2],> 100 µM
same,IC50,[6],> 100 µM
same,IC50,[9],> 100 µM
same,IC50,[10],> 100 µM
same,IC50,[13],> 100 µM
same,IC50,[15],> 100 µM
same,IC50,[17],88.2 µM
COC(=O)[C@]12CCC(C)(C)C[C@H]1C1=CC[C@@H]3[C@@]4(C)C[C@@H]5C(=NN[C@H]5c5ccccc5)C(C)(C)[C@@H]4CC[C@@]3(C)[C@]1(C)CC2,IC50,[2],> 100 µM
same,IC50,[6],> 100 µM
same,IC50,[9],> 100 µM
same,IC50,[10],> 100 µM
same,IC50,[13],> 100 µM
same,IC50,[15],> 100 µM
same,IC50,[17],96.6 µM
COc1cccc2c1C(=O)c1c(O)c3c(c(O)c1C2=O)C[C@@](O)(C(=O)CO)C[C@@H]3O[C@H]1C[C@H](N)[C@H](O)[C@H](C)O1 [DOXORUBICIN],IC50,[2],0.36 µM
same,IC50,[6],1.99 µM
same,IC50,[9],0.39 µM
same,IC50,[15],0.19 µM
COc1cc([C@@H]2c3cc4c(cc3[C@@H](O[C@@H]3O[C@@H]5CO[C@@H](C)O[C@H]5[C@H](O)[C@H]3O)[C@H]3COC(=O)[C@H]23)OCO4)cc(OC)c1O [ETOPOSIDE],IC50,[2],4.71 µM
same,IC50,[9],8.9 µM
same,IC50,[10],24.2 µM
same,IC50,[13],21.4 µM
same,IC50,[15],14.4 µM
same,IC50,[17],23.9 µM
